In ChEMBL document CHEMBL5316274 (J Med Chem, 2023):
Active and inactive are the calls of the source. No cut-off for these calls is given here.

Columns and labels:
[1] = biological target: Kappa-type opioid receptor (Mus musculus, UniProt P33534); test: Binding affinity to mouse kappa opioid receptor expressed in CHO cell membrane assessed as inhibition constant incubated for 1.5 hrs by competitive radioligand binding assay; type: cell membranes
[2] = biological target: Mu-type opioid receptor (Mus musculus) (UniProt P42866); test: Binding affinity to mouse mu opioid receptor expressed in CHO cell membrane assessed as stimulation of [35S]-GTPgammaS binding by measuring maximal efficacy incubated for 1.5 hrs by scintillation spectroscopy analysis relative DAMGO; type: cell membranes
Outline: (§1)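 MOR [35S]GTPγS functional assay in MOR-CHO membranes (Bmax about 2.5–4 pmol/mg). Efficacy is expressed as % of the maximal stimulation by full agonist DAMGO.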

Mus musculus [3] = test: Antinociceptive activity in Swiss Webster mouse assessed as increase in latency to tail withdrawal at 10 mg/kg, sc observed for 20 mins by warm water tail immersion assay; type: functional, organism-based
Outline: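 Male Swiss-Webster mice (23–35 g, 7–8 weeks), n = 5. Compound given 10 mg/kg s.c. at time 0. Tail-flick latency is measured in 56 ± 0.1 °C water and expressed as % maximum possible effect against saline vehicle.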

Mu-type opioid receptor [4] = biological target: T1, Mu-type opioid receptor (Mus musculus, UniProt P42866); test: Binding affinity to mouse mu opioid receptor expressed in CHO cell membrane assessed as inhibition constant incubated for 1.5 hrs by competitive radioligand binding assay; type: cell membranes
Mu-type opioid receptor [5] = biological target: T1, Mu-type opioid receptor; test: Binding affinity to mouse mu opioid receptor expressed in CHO cell membrane assessed as [35S]GTPgammaS binding incubated for 1.5 hrs by liquid scintillation counter analysis; type: cell membranes; outline: as §1
[6] = Selectivity ratio, ratio of Ki for binding affinity to human delta opioid receptor expressed in CHO cell membrane to Ki for binding affinity to mouse mu opioid receptor expressed in CHO cell membrane
Mus musculus [7] = species on record: Mus musculus; test: Selectivity ratio, ratio of Ki for binding affinity to mouse kappa opioid receptor expressed in CHO cell membrane to Ki for binding affinity to mouse mu opioid receptor expressed in CHO cell membrane
Mus musculus [8] = test: Effect of compound on chronic morphine pelleted Swiss Webster mouse model assessed as decrease in jump symptom at 1 mg/kg, sc and measured for 20 mins by withdrawal assay; type: functional, organism-based
Outline: (§2)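 Male Swiss-Webster mice made dependent with chronic morphine pellets. Compound is injected and wet-dog shakes, paw tremors and jumps are counted over 20 min after each injection.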

Mus musculus [9] = test: Effect of compound on chronic morphine pelleted Swiss Webster mouse model assessed as decrease in wet-dog shake symptom at 1 mg/kg, sc and measured for 20 mins by withdrawal assay; type: functional, organism-based; outline: as §2
Mus musculus [10] = test: Effect of compound on chronic morphine pelleted Swiss Webster mouse model assessed as decrease in paw tremors symptom at 1 mg/kg, sc and measured for 20 mins by withdrawal assay; type: functional, organism-based; outline: as §2
Mus musculus [11] = test: Antinociceptive activity in Swiss Webster mouse assessed as inhibition of morphine induced latency to tail withdrawal at 10 mg/kg, sc preincubated for 5 mins followed by morphine addition and measured after 20 mins by warm water tail immersion assay; type: functional, organism-based; settings: time 25.0 min
Outline: (§3)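 Male Swiss-Webster mice (n = 5). Compound is given s.c. at time 0 (10 mg/kg in the single-dose screen, a dose range for AD50), and morphine 10 mg/kg follows 5 min later. Tail flick is tested in 56 ± 0.1 °C water 20 min after morphine and scored as % MPE. Saline and morphine alone are the controls.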

Mus musculus [12] = test: Effect of compound on chronic morphine pelleted Swiss Webster mouse model assessed as decrease in paw tremors symptom at 50 mg/kg, sc and measured for 20 mins by withdrawal assay; type: functional, organism-based
Mus musculus [13] = test: Effect of compound on chronic morphine pelleted Swiss Webster mouse model assessed as decrease in wet-dog shake symptom at 50 mg/kg, sc and measured for 20 mins by withdrawal assay; type: functional, organism-based
[14] = biological target: Kappa-type opioid receptor (Mus musculus) (UniProt P33534); test: Binding affinity to mouse kappa opioid receptor expressed in CHO cell membrane assessed as stimulation of [35S]-GTPgammaS binding by measuring maximal efficacy incubated for 1.5 hrs by scintillation spectroscopy analysis relative SNC80; type: cell membranes
[15] = biological target: Kappa-type opioid receptor (Mus musculus) (UniProt P33534); test: Binding affinity to mouse kappa opioid receptor expressed in CHO cell membrane assessed as stimulation of [35S]-GTPgammaS binding by measuring maximal efficacy incubated for 1.5 hrs by scintillation spectroscopy analysis relative U50488H; type: cell membranes; settings: filed as modulator
Outline: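 KOR [35S]GTPγS functional assay in KOR-expressing CHO membranes. Efficacy is expressed as % of the maximal stimulation by full agonist U50,488H, with EC50 also determined. Mean of at least three independent experiments.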

Mus musculus [16] = test: Effect of compound on chronic morphine pelleted Swiss Webster mouse model assessed as decrease in jump symptom at 50 mg/kg, sc and measured for 20 mins by withdrawal assay; type: functional, organism-based
Mus musculus [17] = test: Antinociceptive activity in sc dosed Swiss Webster mouse assessed as inhibition of morphine induced latency to tail withdrawal preincubated for 5 mins followed by morphine addition and measured after 20 mins by warm water tail immersion assay; type: functional; settings: 25 min; outline: as §3
[18] = Metabolic stability in human liver microsomes assessed as half life; type: ADME, Microsome
Outline: (§4)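 Human or rat liver microsomal stability, run by a contract lab. Half-life and hepatic CLint are reported.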

[19] = Protein binding in rat plasma at 10 uM and measured upto 24 hrs by equilibrium dialysis based MS analysis; type: ADME, cell-free
[20] = Efflux ratio of apparent permeability in human Caco-2 cells; type: ADME, cell-based
[21] = Metabolic stability in rat liver microsomes assessed as half life; type: ADME, Microsome; outline: as §4
Mu-type opioid receptor [22] = biological target: T1, Mu-type opioid receptor; test: Antagonist activity at mouse mu opioid receptor expressed in CHO cells co-expressing Gqi5 assessed as inhibition of DAMGO induced increase in intracellular calcium flux incubated for 15 mins by Calcium flux assay; type: functional, cell-based
Outline: (§5)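 MOR-CHO cells transiently transfected with Gqi5 (4 h at 37 °C, 5% CO2), replated and used 48 h post-transfection. For antagonist mode DAMGO is then added. Fluorescence (RFU) is read for 90 s and peak values are taken. IC50 comes from non-linear regression. Triplicates, at least four experiments.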

Mus musculus [23] = test: Effect of compound on chronic morphine pelleted Swiss Webster mouse model assessed as decrease in paw tremors symptom at 10 to 80 mg/kg, sc and measured for 20 mins by withdrawal assay; type: functional, organism-based; settings: dose 10-80 mg/kg; outline: as §2
Mus musculus [24] = test: Effect of compound on chronic morphine pelleted Swiss Webster mouse model assessed as decrease in wet-dog shake symptom at 10 to 80 mg/kg, sc and measured for 20 mins by withdrawal assay; type: functional, organism-based; settings: dose 10-80 mg/kg; outline: as §2
[25] = biological target: Mu-type opioid receptor (Mus musculus) (UniProt P42866); test: Agonist activity at mouse mu opioid receptor expressed in CHO cells co-expressing Gqi5 assessed as increase in intracellular calcium level incubated for 15 mins by Calcium flux assay; type: functional, cell-based
Outline: as §5, with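 “post-transfection. Cells are loaded with fluo-4 AM plus probenecid in HBSS–HEPES buffer for 45 min, then exposed to compound for 15 min (agonist mode 0.3 nM to 3 μM).” for “post-transfection.”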

[26] = Protein binding in human plasma at 10 uM and measured upto 24 hrs by equilibrium dialysis based MS analysis; type: ADME, cell-free
[27] = biological target: Voltage-gated inwardly rectifying potassium channel KCNH2 (Homo sapiens, UniProt Q12809); test: Inhibition of human ERG expressed in CHO-K1 cells with holding potential of -80 mV by automated patch clamp assay; settings: CHO-K1 cells expressing human ERG
Mus musculus [28] = test: Effect of compound on chronic morphine pelleted Swiss Webster mouse model assessed as decrease in jump symptom at 40 mg/kg, sc and measured for 20 mins by withdrawal assay; type: functional, organism-based; outline: as §2

Structure (SMILES)	Ki [1] [nM]	Emax ([2]; filed as modulator) [%]	Activity (Mus musculus [3])	Ki (Mu-type opioid receptor [4]) [nM]	EC50 (Mu-type opioid receptor [5]) [nM]	Ratio Ki [6]	Ratio Ki (Mus musculus [7])	Emax [2] [%]	Activity (Mus musculus [11])	other results
Cc1c[nH]c2c(C(=O)N[C@@H]3CC[C@@]4(O)[C@H]5Cc6ccc(O)c7c6[C@@]4(CCN5CC4CC4)[C@H]3O7)cccc12	1.01	44	Active	0.46	1.22					
O=C(N[C@@H]1CC[C@@]2(O)[C@H]3Cc4ccc(O)c5c4[C@@]2(CCN3CC2CC2)[C@H]1O5)c1cccc2c([N+](=O)[O-])c[nH]c12	0.8	60.9	Active	0.54	1.13	47.5	1.5			
O=C(N[C@@H]1CC[C@@]2(O)[C@H]3Cc4ccc(O)c5c4[C@@]2(CCN3CC2CC2)[C@H]1O5)c1cccc2c(Cl)c[nH]c12		59.5	Active	0.62	1.05	7.2	0.5			
C=CCN1CC[C@]23c4c5ccc(O)c4O[C@H]2C(=O)CC[C@@]3(O)[C@H]1C5										Activity (Mus musculus [8]): Active; Activity (Mus musculus [9]): Active; Activity (Mus musculus [10]): Active
O=C(N[C@H]1CC[C@@]2(O)[C@H]3Cc4ccc(O)c5c4[C@@]2(CCN3CC2CC2)[C@H]1O5)c1cccc2c(C3CCCCC3)c[nH]c12	9.65			2.11	2.62	8.9	4.6	20.5	inactive	
O=C(N[C@@H]1CC[C@@]2(O)[C@H]3Cc4ccc(O)c5c4[C@@]2(CCN3CC2CC2)[C@H]1O5)c1cccc2cc(-c3ccccc3)[nH]c12	1.14			3.26	5.44	7.3	0.4	10.2	inactive	
O=C(N[C@H]1CC[C@@]2(O)[C@H]3Cc4ccc(O)c5c4[C@@]2(CCN3CC2CC2)[C@H]1O5)c1cccc2cc[nH]c12								19.1		Activity (Mus musculus [12]): Active; Activity (Mus musculus [13]): inactive; Emax ([14]; filed as modulator): 76.8%; Emax [15]: 48.3%; Activity (Mus musculus [16]): inactive; ED50 (Mus musculus [17]): 2.07 mg/kg
Cc1cc2cccc(C(=O)N[C@H]3CC[C@@]4(O)[C@H]5Cc6ccc(O)c7c6[C@@]4(CCN5CC4CC4)[C@H]3O7)c2[nH]1.Cl	2.1			0.59	3.86		3.6	12	Active	t1/2 [18]: > 1 h; PPB [19]: 96%; Ratio [20]: 2.2; t1/2 [21]: > 1 h; IC50 (Mu-type opioid receptor [22]): 87.5 nM; Activity (Mus musculus [23]): Active; Activity (Mus musculus [24]): inactive; Emax [14]: 26.7%; Emax [15]: 73.9%; Activity [25]: inactive; PPB [26]: 99%; IC50 [27]: 0.14 nM; Activity (Mus musculus [28]): Active; ED50 (Mus musculus [17]): 10.6 mg/kg
